Assay results from different studies.
Target: Serine/threonine-protein kinase tousled-like 1 (TLK1, Homo sapiens, UniProt Q9UKI8)
Residues used in one study (Q9UKI8 1-766): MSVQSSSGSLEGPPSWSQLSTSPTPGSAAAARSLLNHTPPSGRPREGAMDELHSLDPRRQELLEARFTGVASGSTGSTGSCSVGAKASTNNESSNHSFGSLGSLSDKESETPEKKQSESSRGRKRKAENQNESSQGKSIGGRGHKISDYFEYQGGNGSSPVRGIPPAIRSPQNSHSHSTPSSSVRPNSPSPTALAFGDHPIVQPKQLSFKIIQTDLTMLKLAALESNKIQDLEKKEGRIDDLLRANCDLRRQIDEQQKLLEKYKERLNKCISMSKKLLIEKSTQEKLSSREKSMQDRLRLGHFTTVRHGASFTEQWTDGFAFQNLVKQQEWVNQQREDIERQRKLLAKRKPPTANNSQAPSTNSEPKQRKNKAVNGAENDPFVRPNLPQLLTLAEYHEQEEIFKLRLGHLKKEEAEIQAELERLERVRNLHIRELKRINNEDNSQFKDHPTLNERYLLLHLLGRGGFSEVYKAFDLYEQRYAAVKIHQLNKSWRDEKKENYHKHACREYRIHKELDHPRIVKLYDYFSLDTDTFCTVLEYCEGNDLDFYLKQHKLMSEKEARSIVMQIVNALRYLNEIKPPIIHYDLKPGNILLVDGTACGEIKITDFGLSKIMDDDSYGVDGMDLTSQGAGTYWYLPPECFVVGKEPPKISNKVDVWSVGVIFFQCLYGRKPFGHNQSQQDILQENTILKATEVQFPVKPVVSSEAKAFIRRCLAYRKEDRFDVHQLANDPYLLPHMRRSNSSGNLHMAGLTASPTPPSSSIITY

Structure (SMILES)	assay	conditions	remaining binding
CC(=O)Nc1c(C(C)=O)c(=O)n(C)c2nc(-c3ccc(Cl)cc3Cl)c(-c3ccc(Cl)cc3)cc12	cell-free assay, competition with immobilised ligand	1 µM	100%
O=C(c1ccc(Nc2ncc(Cl)c(-c3cc4ccccc4s3)n2)cc1)N1CCC(N2CCCC2)CC1	binding, competition with immobilised ligand	1 µM	32%
CCc1ccccc1C(=O)Nc1n[nH]c2c(C)c(F)c(C3C(C#N)=C(C)N(C)C(C)=C3C#N)cc12	cell-free assay, competition with immobilised ligand	1 µM	100%
Nc1ncc2c(n1)-c1c([nH]c3ccc(C#CC4CC4)cc13)CCCC2	binding, competition with immobilised ligand	1 µM	87%
O=C(NCC1CCOCC1)c1n[nH]cc1NC(=O)c1c(F)cccc1F	binding, competition with immobilised ligand	1 µM	87%
CNC(=O)[C@@H]1CC[C@@H](n2c(-c3ccc4cnccc4c3)nc3ccc(C(=O)NCc4cccc(C(N)=O)c4)cc32)C1	binding, competition with immobilised ligand	1 µM	97%
CC1CCCN1c1nccc(-c2cnn3ncccc23)n1 (centres unmarked)	binding	1 µM	97%
O=C(c1ccc(Nc2nccc(-c3cc4ccccc4s3)n2)cc1)N1CCC(N2CCCC2)CC1	binding, competition with immobilised ligand	1 µM	12%
O=C(NC[C@@H]1[C@H]2CN(C(=O)OCc3cc(C(F)(F)F)cc(C(F)(F)F)c3)C[C@@H]12)c1ccc2[nH]nnc2c1	cell-free assay, competition with immobilised ligand	1 µM	68%
CN(c1nccc(-c2cnn3ncccc23)n1)C1CC1	binding	1 µM	100%
Cc1cnc(Nc2ccc(C(=O)N3CCC(N4CCCC4)CC3)cc2)nc1-c1cc2ccccc2s1	binding, competition with immobilised ligand	1 µM	21%
C=CC(=O)N1CCC(C(=O)NCC(=O)N2CCN(c3nc(-c4cnc(N)nc4C(F)F)nc(N4CCOCC4)n3)CC2)CC1	binding, competition with immobilised ligand	1 µM	99%
O=S(=O)(NC1CCC(c2cc(F)ccc2F)(S(=O)(=O)c2ccc(Cl)cc2)CC1)C(F)(F)F (centres unmarked)	cell-free assay, competition with immobilised ligand	1 µM	100%
CN(C)c1nccc(-c2cnn3ncccc23)n1	binding	1 µM	92%
c1cncc(-c2cccc(Nc3nccc(NC4CCCCC4)n3)c2)c1	binding, competition with immobilised ligand	10 µM	100%
CCS(=O)(=O)c1cc2cc(C[C@](O)(CC(C)(C)c3ccc(F)cc3C(N)=O)C(F)(F)F)[nH]c2cn1	cell-free assay, competition with immobilised ligand	1 µM	75%
N[C@@H]1CCN(c2nccc(-c3cnn4ncccc34)n2)C1	binding	1 µM	39%
COc1cnc(Nc2cccc(S(N)(=O)=O)c2)nc1N1CCN(c2ccccc2)CC1	binding, competition with immobilised ligand	1 µM	80%
O=C(Nc1ccc(Oc2ccc(F)cc2)cc1)N1CCc2ncccc2[C@H]1c1ccc(F)cc1	cell-free assay, competition with immobilised ligand	1 µM	100%
COc1ccnn2ncc(-c3ccnc(N(C)C)n3)c12	binding	1 µM	100%
